ChEMBL document CHEMBL1154907, “Synthesis and preclinical evaluations of 2-(2-fluorophenyl)-6,7-methylenedioxyquinolin-4-one monosodium phosphate (CHM-1-P-Na) as a potent antitumor agent” (J Med Chem, 2010)
≈ marks a conversion by molar mass, not a printed value. Calls of active or inactive are those of the source. No cut-off for these calls is given here.

Experiments:
OVCAR-3 [1] = assay: Antitumor activity against human OVCAR-3 cells xenografted in nude mouse assessed as increase in lifespan of organism at 134 mg/kg, ip administered in Q7D x 3 schedule relative to control; type: functional; conditions: route intraperitoneal
OVCAR-5 = assay: Growth inhibition of human OVCAR5 cells by SRB assay; type: functional
Outline: (§1)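 Human cancer cell panel; five concentrations from 10^-4 to 10^-8 M; growth measured by sulforhodamine B colorimetric method; GI50, TGI and LC50 derived from computer-analysed dose-response curves.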

SK-OV-3 [2] = assay: Induction of mitotic arrest in human SKOV3 cells assessed as increase in […] upregulation at 10 uM after 24 hrs by SDS-PAGE; type: functional, cell-based
Outline: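 SKOV-3 cells treated with vehicle (DMSO) or 10 μM for indicated times, or indicated doses for 24 h; whole-cell lysates resolved by SDS-PAGE, blotted and probed with anti-BubR1 mouse mAb; ECL detection.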

HT-29 = assay: Growth inhibition of human HT-29 cells by SRB assay; type: functional; outline: as §1
NCI-H23 = assay: Growth inhibition of human NCI-H23 cells by SRB assay; type: functional; outline: as §1
SNB-75 = assay: Growth inhibition of human SNB75 cells by SRB assay; type: functional
Outline: (§2)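 Cancer cell panel; growth measured by sulforhodamine B colorimetric method across five concentrations from 10^-4 to 10^-8 M; GI50, TGI and LC50 derived from computer-analysed dose-response curves.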

HCT-116 = assay: Growth inhibition of human HCT116 cells by SRB assay; type: functional; outline: as §1
HCT-15 = assay: Growth inhibition of human HCT15 cells by SRB assay; type: functional; outline: as §1
OVCAR-8 = assay: Growth inhibition of human OVCAR8 cells by SRB assay; type: functional; outline: as §1
[3] = Growth inhibition of human HBC5 cells by SRB assay; type: functional; outline: as §1
MKN-7 = assay: Growth inhibition of human MKN7 cells by SRB assay; type: functional; outline: as §1
DU-145 = assay: Growth inhibition of human DU145 cells by SRB assay; type: functional; outline: as §1
DMS-273 = assay: Growth inhibition of human DMS273 cells by SRB assay; type: functional; outline: as §1
SK-OV-3 [4] = assay: Cell cycle arrest in human SKOV3 cells assessed as increase in accumulation at G2/M phase at 10 uM after 36 hrs by propidium iodide-based flow cytometry; type: functional
Outline: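 SKOV-3 cells (DMEM/F-12, 10% fetal calf serum) treated with 10 μM for 6, 12, 24, 36 or 48 h; trypsinized, PBS-washed, fixed in 70% ice-cold ethanol overnight at -20 °C, RNase A treated, propidium iodide stained; DNA content by flow cytometry, phase percentages and hypodiploid fraction scored.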

St-4 = assay: Growth inhibition of human St-4 cells by SRB assay; type: functional; outline: as §2
[5] = AUC (0 to infinity) in CD1 mouse at 10 mg/kg, ip; type: ADME, organism-based; parameters: dose 10 mg/kg, route intraperitoneal, time infinity; conditions: plasma
Outline: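 Male CD-1 (Crl.) mice (22-24 g), single 10 mg/kg dose. Prodrug in 9% NaHCO3/water (1 mg/mL) given iv by tail vein or po by gavage after 4 h fast; parent given ip in cremophor/DMSO/saline 20/5/75 (2 mg/mL). Plasma sampled to 27 h, three mice per time point, acetonitrile precipitation, LC-MS/MS (ESI positive); parameters from mean plasma concentrations.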

[6] = target: Cathepsin S (Homo sapiens) (UniProt P25774); assay: Inhibition of human cathepsin S at 10 uM by enzyme assay
Outline: (§3)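 Commercial spectrum screen of enzyme assays under standard protocols; percent inhibition tested at 10 μM; IC50 determined for targets showing significant inhibition at that concentration; SEM given where multiple independent determinations.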

OVCAR-3 [7] = assay: Antitumor activity against human OVCAR-3 cells xenografted in nude mouse assessed as increase in lifespan of organism at 200 mg/kg, ip administered in Q7D x 3 schedule relative to control; type: functional; conditions: route intraperitoneal
A549 = assay: Growth inhibition of human A549 cells by SRB assay; type: functional; outline: as §1
SK-OV-3 [8] = assay: Induction of mitotic arrest in human SKOV3 cells assessed as increase in securin expression at 10 uM after 24 hrs by Western blot; type: functional, cell-based
Outline: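 SKOV-3 cells in DMEM/F-12 with 10% fetal calf serum, treated with 10 μM or vehicle (DMSO). Lysates, 50 μg protein, resolved by SDS-PAGE, transferred to PVDF, probed for cyclin B1 or securin with β-actin loading control; ECL detection, bands quantified by phosphorimaging; at least three separate experiments.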

SF-539 = assay: Growth inhibition of human SF539 cells by SRB assay; type: functional; outline: as §2
[9] = target: Glutamate decarboxylase (Clostridium perfringens (strain 13 / Type A)) (UniProt Q8XIQ6); assay: Inhibition of Clostridium perfringens glutamate decarboxylase at 10 uM by enzyme assay
Outline: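 Single-concentration screen at 10 μM in a contract enzyme assay panel run under standard protocols. Read-out is percent inhibition of the enzyme.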

[10] = target: Cathepsin D (Homo sapiens) (UniProt P07339); assay: Inhibition of human cathepsin D at 10 uM by enzyme assay; outline: as §3
SK-OV-3 [11] = assay: Induction of mitotic arrest in human SKOV3 cells assessed as microtubule disruption at 10 uM after 24 hrs by SDS-PAGE; type: functional, cell-based
[12] = Solubility in water; type: physicochemical; conditions: buffer
KM12 = assay: Growth inhibition of human KM12 cells by SRB assay; type: functional; outline: as §1
OVCAR-4 = assay: Growth inhibition of human OVCAR4 cells by SRB assay; type: functional; outline: as §1
[13] = target: Cathepsin E (Homo sapiens) (UniProt P14091); assay: Inhibition of human cathepsin E at 10 uM by enzyme assay; outline: as §3
SF-268 = assay: Growth inhibition of human SF268 cells by SRB assay; type: functional; outline: as §2
NCI-H522 = assay: Growth inhibition of human NCI-H522 cells by SRB assay; type: functional; outline: as §1
[14] = read-out: pLC50 (the source's name) (converted)

Sequence of Cathepsin D (Homo sapiens) (P07339 65-162 limits assumed): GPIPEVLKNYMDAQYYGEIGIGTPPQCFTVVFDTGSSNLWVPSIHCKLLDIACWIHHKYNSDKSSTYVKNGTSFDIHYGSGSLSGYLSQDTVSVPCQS
Sequence of Cathepsin D (Homo sapiens) (P07339 169-412 limits assumed): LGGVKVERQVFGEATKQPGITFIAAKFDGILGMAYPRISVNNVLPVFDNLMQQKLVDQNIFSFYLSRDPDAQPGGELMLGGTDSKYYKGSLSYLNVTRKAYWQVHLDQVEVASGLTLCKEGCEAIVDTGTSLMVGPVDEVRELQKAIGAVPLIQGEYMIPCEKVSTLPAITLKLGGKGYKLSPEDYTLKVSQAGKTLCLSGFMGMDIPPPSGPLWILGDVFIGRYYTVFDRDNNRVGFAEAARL
Sequence of Cathepsin S (Homo sapiens) (P25774 115-331 limits assumed): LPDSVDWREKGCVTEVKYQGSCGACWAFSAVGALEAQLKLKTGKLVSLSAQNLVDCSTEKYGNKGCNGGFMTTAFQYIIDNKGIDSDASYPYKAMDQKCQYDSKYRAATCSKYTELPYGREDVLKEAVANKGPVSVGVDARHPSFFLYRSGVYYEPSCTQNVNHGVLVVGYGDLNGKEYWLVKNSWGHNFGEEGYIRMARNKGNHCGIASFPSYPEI
Sequence of Cathepsin E (Homo sapiens) (P14091 whole entry): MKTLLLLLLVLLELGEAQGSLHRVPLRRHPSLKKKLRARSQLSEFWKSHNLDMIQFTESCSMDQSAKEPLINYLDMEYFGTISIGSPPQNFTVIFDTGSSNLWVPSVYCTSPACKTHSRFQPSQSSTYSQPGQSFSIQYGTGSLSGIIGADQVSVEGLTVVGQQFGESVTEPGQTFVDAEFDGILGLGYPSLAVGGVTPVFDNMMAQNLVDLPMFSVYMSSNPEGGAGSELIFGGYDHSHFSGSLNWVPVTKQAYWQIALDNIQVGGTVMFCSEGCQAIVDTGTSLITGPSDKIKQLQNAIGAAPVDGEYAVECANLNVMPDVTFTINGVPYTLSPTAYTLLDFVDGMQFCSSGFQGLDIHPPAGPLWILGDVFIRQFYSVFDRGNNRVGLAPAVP

SMILES: O=c1cc(-c2ccccc2F)[nH]c2cc3c(cc12)OCO3
- Activity (OVCAR-3 [1]): 133%
- GI50 (OVCAR-5; OVCAR-5): 813 nM
- CC50 (OVCAR-5; OVCAR-5, read-out: pLC50 (converted)): > 100000 nM
- TGI (OVCAR-5; OVCAR-5, read-out: pTGI): > 100000 nM
- Activity (SK-OV-3 [2]): Active
- GI50 (HT-29; HT-29): 309 nM
- CC50 (HT-29; HT-29, read-out: pLC50 (converted)): > 100000 nM
- TGI (HT-29; HT-29, read-out: pTGI (converted)): 1200 nM
- GI50 (NCI-H23; NCI-H23): 1170 nM
- CC50 (NCI-H23; NCI-H23, read-out: pLC50 (converted)): > 100000 nM
- TGI (NCI-H23; NCI-H23, read-out: pTGI): > 100000 nM
- GI50 (SNB-75; SNB-75): 20000 nM
- CC50 (SNB-75; SNB-75, read-out: pLC50 (converted)): > 100000 nM
- TGI (SNB-75; SNB-75, read-out: pTGI): > 100000 nM
- GI50 (HCT-116; HCT-116): 64.6 nM
- CC50 (HCT-116; HCT-116, read-out: pLC50 (converted)): > 100000 nM
- TGI (HCT-116; HCT-116, read-out: pTGI): > 100000 nM
- GI50 (HCT-15; HCT-15): 50.1 nM
- CC50 (HCT-15; HCT-15, read-out: pLC50 (converted)): > 100000 nM
- TGI (HCT-15; HCT-15, read-out: pTGI): > 100000 nM
- GI50 (OVCAR-8; OVCAR-8): 162 nM
- CC50 (OVCAR-8; OVCAR-8, read-out: pLC50 (converted)): > 100000 nM
- TGI (OVCAR-8; OVCAR-8, read-out: pTGI (converted)): 794 nM
- GI50 ([3]; HBC5): 776 nM
- CC50 ([3]; HBC5, read-out: pLC50 (converted)): > 100000 nM
- TGI ([3]; HBC5, read-out: pTGI): > 100000 nM
- GI50 (MKN-7; MKN-7): 45.7 nM
- CC50 (MKN-7; MKN-7, read-out: pLC50 (converted)): > 100000 nM
- TGI (MKN-7; MKN-7, read-out: pTGI): > 100000 nM
- GI50 (DU-145; DU-145): 50.1 nM
- CC50 (DU-145; DU-145, read-out: pLC50 (converted)): > 100000 nM
- TGI (DU-145; DU-145, read-out: pTGI (converted)): 562 nM
- GI50 (DMS-273; DMS-273): 56.2 nM
- CC50 (DMS-273; DMS-273, read-out: pLC50 (converted)): > 100000 nM
- TGI (DMS-273; DMS-273, read-out: pTGI): > 100000 nM
- Activity (SK-OV-3 [4]): Active
- GI50 (St-4; St-4): 6610 nM
- CC50 (St-4; St-4, read-out: pLC50 (converted)): > 100000 nM
- TGI (St-4; St-4, read-out: pTGI (converted)): 93300 nM
- AUC(0-inf) [5]: 417 ng·h/mL
- inhibition [6]: 1%
- Activity (OVCAR-3 [7]): 124%
- GI50 (A549; A549): 692 nM
- CC50 (A549; A549, read-out: pLC50 (converted)): > 100000 nM
- TGI (A549; A549, read-out: pTGI): > 100000 nM
- Activity (SK-OV-3 [8]): Active
- GI50 (SF-539): 120 nM
- CC50 (SF-539; [14]): 89100 nM
- TGI (SF-539; read-out: pTGI (converted)): 501 nM
- inhibition [9]: 66%
- inhibition [10]: 27%
- Activity (SK-OV-3 [11]): Active
- solubility [12]: 0.013 µg/mL (≈ 0.0459 µM)
- GI50 (KM12; KM12): 67.6 nM
- CC50 (KM12; KM12, read-out: pLC50 (converted)): > 100000 nM
- TGI (KM12; KM12, read-out: pTGI): > 100000 nM
- GI50 (OVCAR-4): 28.2 nM
- CC50 (OVCAR-4; [14]): 513 nM
- TGI (OVCAR-4; read-out: pTGI (converted)): 64.6 nM
- inhibition [13]: 12%
- GI50 (SF-268; SF-268): 100 nM
- CC50 (SF-268; SF-268, read-out: pLC50 (converted)): > 100000 nM
- TGI (SF-268; SF-268, read-out: pTGI): > 100000 nM
- GI50 (NCI-H522; NCI-H522): 60.3 nM
- CC50 (NCI-H522; NCI-H522, read-out: pLC50 (converted)): > 100000 nM
- TGI (NCI-H522; NCI-H522, read-out: pTGI (converted)): 562 nM
